A selection: hits, their analogues and other compounds. The true share with any hit is near 1.8%.
TDP2 absorb: TDP2 (human) inhibition, absorbance primary screen; actives 0.34% (n = 370,000); inhibition, % at 12.8 µM; O95551; recombinant TDP2, T5PNP hydrolysis, p-nitrophenol absorbance 415 nm; AID 720702;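 active = inhibition above the mean of all tested compounds plus 3 SD, set per campaign, cut at about 25% in these data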;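 note: 0% = DMSO with enzyme and 100% = buffer with substrate but no TDP2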
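Evaluation: % inhibition relative to enzyme-containing and enzyme-free wells. Material: recombinant human TDP2. Benchmarks: enzyme-free and DMSO wells. Timing: enzyme reaction with compound for 2 h at 37 °C. Compound dosing: 12.8 µM only. Measured by: p-Nitrophenol epi absorbance. Reagent: T5PNP substrate at 5 mM, a TopII-DNA adduct mimic. Replication: single well per compound.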
UHRF1 binding: UHRF1 methyl-DNA binding inhibition | UHRF1 binding to methylated oligo, TR-FRET | inhibition, % at 4.4 µM | actives 0.75% (n = 370,000); in the data active = inhibition above about 21%;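 note: UHRF1 SRA domain binding a hemimethylated CpG hairpin DNA probe; 0% = median of test compound wells and 100% = reference inhibitor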
LEDGF integ inh: blocks HIV-1 LEDGF/p75-dependent DNA integration; TR-FRET IN-LEDGF/p75 DNA integration, Eu/Cy5; inhibition, % at 3.7 µM; actives 0.64% (n = 370,000);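 active = inhibition above the screen-wide mean plus 3 SD, cut at about 13% in these data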;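 note: signal is the Cy5 over europium emission ratio at 671 and 618 nm; 0% = plate median of compound wells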
NSD2 inh: blocks human histone methyltransferase NSD2 | NSD2 peptide methylation, AlphaScreen, 120 min | AID 743445 | inhibition, % at 12.5 µM | actives 0.54% (n = 310,000); in the data active = inhibition above about 50%
CASP6 VEID inh: caspase-6 (human) enzyme inhibition | P55212 | purified caspase-6, Z-VEID-R110 cleavage fluorescence | inhibition, % at 12.5 µM | actives 0.53% (n = 350,000) | AID 686996;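 active = mean inhibition across replicates at least about 35%, with every replicate also reaching that limit, limit read from the data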;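 note: 0% = median of neutral control wells and 100% = no fluorescence left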
Target sequence (P55212 24-179 limits assumed): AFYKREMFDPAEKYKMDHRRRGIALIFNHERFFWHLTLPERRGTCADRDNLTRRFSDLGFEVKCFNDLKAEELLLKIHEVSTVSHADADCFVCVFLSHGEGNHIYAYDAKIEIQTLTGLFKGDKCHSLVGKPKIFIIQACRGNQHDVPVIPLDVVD
Target sequence (P55212 194-293 limits assumed): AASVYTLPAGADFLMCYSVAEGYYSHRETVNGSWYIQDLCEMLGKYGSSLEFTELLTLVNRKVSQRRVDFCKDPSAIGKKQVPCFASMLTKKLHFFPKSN
MBD2 inh: inhibitors of human MBD2 binding to methylated oligonucleotide. TR-FRET. Q9UBB5. actives 0.31% (n = 370,000). inhibition, % at 4.4 µM; in the data active = inhibition above about 13%
Active calls of the source: *; nt = no result shown.

SMILES	TDP2 absorb	UHRF1 binding	LEDGF integ inh	NSD2 inh	CASP6 VEID inh	MBD2 inh
O=C(Nc1nc2ccsc2c(=O)s1)c1ccco1	1	-1	6	4	37*	-1
CC12CCC(C(=O)N(CC(O)CN3CCN(Cc4ccccc4)CC3)C1=O)C2(C)C (centres undefined)	13	24*	2	14	-26	9
COc1cccc(CN2CCC(C(=O)Nc3ccc(-c4cccc(C)c4)cc3)CC2)c1O	-4	71*	3	nt	0	9
CN1CCN(C(=O)c2cc(Cl)cc(Cl)c2)CC1	-17	4	3	-1	65*	9
CCOC(=O)c1cccc(N2C(=O)Nc3ccccc3N2O)c1	-1	23*	1	-1	nt	3
CC(=O)Nc1ccc(S(=O)(=O)Nc2cccc(-c3nc4cc(C)ccc4o3)c2)cc1	-4	21*	7	3	3	6
CC(C)NC(=O)Nc1ccc2c(c1)C(=O)N([C@H](C)CO)C[C@H](C)[C@@H](CN(C)C(=O)c1ccccc1)OCCCC[C@@H](C)O2	nt	nt	nt	nt	-1	nt
COc1ccc(NC2=C(C(C)=O)C(c3ccccc3)C(C(C)=O)C(C)(O)C2)cc1 (centres undefined)	0	61*	-3	8	-1	1
O=C(CSc1ccc(Cl)cc1)Nc1cccc(NC(=O)c2ccco2)c1	-8	-1	0	-3	nt	4
CCCCCNCC(=O)Nc1cc(C(F)(F)F)ccc1OCCOC	4	48*	0	0	-2	-10
C[C@H]1CN([C@@H](C)CO)C(=O)c2cc(NC(=O)Nc3ccccc3)ccc2O[C@@H]1CN(C)Cc1ccc(Oc2ccccc2)cc1	nt	nt	nt	nt	0	nt
CC(C)NC(=O)Nc1ccc2c(c1)C(=O)N([C@H](C)CO)C[C@@H](C)[C@H](CN(C)C)O2	nt	nt	nt	nt	-1	nt
CCN1CC(=O)N2[C@H](C1)[C@H](c1ccc(Br)cc1)[C@@H]2CO	nt	nt	nt	nt	3	nt
COc1cc2c(ccc3cc(OC)c(OC)c(O)c32)cc1O	8	52*	36*	nt	86*	27*
CCCc1cn([C@H]2C[C@@H]3O[C@@H](CO)CC[C@@H]3O[C@@H]2CCc2ccc(-c3cccc(OC)c3)cc2)nn1	nt	nt	nt	nt	3	nt
Cc1ccc(F)cc1NC(=O)CN1C(=O)NC(C)(c2ccc3c(c2)OCCO3)C1=O (centres undefined)	-8	-1	5	0	1	-1
CCC(=O)Nc1ccc2c(c1)nc(CCN1CCC(C)CC1)n2C	4	-2	0	-1	-2	5
O=C(C[C@H]1C[C@@H]2c3cc(NC(=O)NC4CCCC4)ccc3O[C@@H]2[C@H](CO)O1)NCc1ccncc1	nt	nt	nt	nt	1	nt
CCC[C@@H](CN1CCC[C@H]1CN1C(N)=NC[C@H]1CC(C)C)N1C[C@@H](Cc2ccccc2)N(CCc2ccc(Cl)c(Cl)c2)C1=N	-10	15	-1	nt	36*	5
C[C@@H]1CN([C@H](C)CO)C(=O)c2cc(-c3cncnc3)cnc2O[C@H]1CN(C)C(=O)Cc1ccccn1	nt	nt	nt	nt	-1	nt
CC1CCCN(CC(O)COC(c2ccccc2)c2ccccc2)C1 (centres undefined)	-3	8	4	2	38*	2
FC(F)(F)c1nc(-c2cccnc2)ncc1-c1nnnn1-c1ccccc1	8	2	-2	-1	nt	0
CCN(CC)CCCNC(=O)c1cn(C)c2ccc(S(=O)(=O)N(C)C)cc2c1=O	5	27*	6	nt	-2	8
COC(=O)C1=C(CCc2ccccc2)NC(=O)NC1c1ccc(C#N)cc1 (centres undefined)	-5	1	2	nt	2	0
CO[C@@H]1CN(C)C(=O)c2cc(NC(=O)CC(F)(F)F)ccc2OC[C@H](C)N(S(=O)(=O)c2cn(C)cn2)C[C@@H]1C	nt	nt	nt	nt	0	nt
SMILES	TDP2 absorb	UHRF1 binding	LEDGF integ inh	NSD2 inh	CASP6 VEID inh	MBD2 inh
O=C(c1sc2cccc(F)c2c1Cl)N1CCN(c2ncccn2)CC1	1	26*	-2	-2	nt	11
CO[C@@H]1CN(C)C(=O)c2ccc(NC(=O)C3CC3)cc2OC[C@@H](C)N(C)C[C@H]1C	nt	nt	nt	nt	99*	nt
O=C(O)c1cccc(N2C(=O)C3CC=CCC3C2=O)c1 (centres undefined)	-2	4	0	31	nt	4
COCCOC(=O)c1[nH]c2c(c1C)C(=O)CC(c1ccco1)C2 (centres undefined)	8	33*	16*	nt	50*	13
CSCCC(NC(=O)c1ccccc1Cl)C(=O)N1CCCCC1 (centres undefined)	7	41*	-2	-3	-3	1
C[C@@H]1CN([C@H](C)CO)C(=O)Cc2cc(NC(=O)Nc3ccc(F)cc3)ccc2O[C@@H]1CN(C)S(=O)(=O)c1ccccc1	nt	nt	nt	nt	0	nt
CN1CCN(C(=S)C(=O)Nc2ccccc2)CC1	23	22*	-1	-2	-1	5
O=C(CCS(=O)(=O)c1cc2c(cc1Cl)NC(=O)CO2)NCc1ccccc1	-15	5	-2	-4	-2	2
CCOC(=O)c1cnc(Nc2nc3ccccc3o2)nc1CN1CCN(C)CC1	-4	-5	18*	nt	nt	-3
CO[C@@H]1CN(C)C(=O)c2cc(NC(C)=O)ccc2OC[C@H](C)N(C(=O)c2ccccn2)C[C@H]1C	nt	nt	nt	nt	-5	nt
O=C(O)CSc1cc(C(=O)c2ccccc2O)cn2c(=O)c3c(-c4ccccc4)csc3nc12	-2	0	5	nt	39*	6
CSCC[C@H](NC(=O)C1CCC(CNC(=O)[C@@H]2CCCN2C(=O)OC(C)(C)C)CC1)C(=O)O (some centres undefined)	8	40*	-5	-2	3	3
O=C(CCC1CCCC1)NNC(=O)c1cc2ccccc2cc1O	-5	-2	-7	1	2	1
Cc1cc(C)c(C(=O)C(C)OC(=O)C2=COCCO2)cc1C (centres undefined)	-10	2	-8	-6	58*	-1
Cc1noc(C)c1NC(=O)N(C)C[C@@H]1Oc2c(NS(C)(=O)=O)cccc2C(=O)N([C@H](C)CO)C[C@H]1C	nt	nt	nt	nt	-2	nt
O=C(CCN1C(=O)/C(=C\C=C\c2ccccc2)SC1=S)Nc1ccc(C(=O)O)cc1	9	3	5	4	49*	-2
CC(C)CNC(=O)C1Nc2ccccc2C2C=CCC12 (centres undefined)	-2	-8	2	nt	0	2
COc1ccc(S(=O)(=O)Nc2ccc3c(c2)C(=O)N([C@@H](C)CO)C[C@@H](C)[C@H](CN(C)C(=O)Nc2ccc4c(c2)OCO4)OCCCC[C@H](C)O3)cc1	nt	nt	nt	nt	2	nt
COc1ccc(OC)c(C2CC(=O)C(C)C(c3cc(OC)ccc3OC)N2)c1 (centres undefined)	1	-2	-2	2	nt	1
O=C(CCc1ccco1)CCc1ccco1	5	14	1	-2	76*	6
COc1cc(/C=C2/C(=N)N3C(SC)=NSC3=NC2=O)ccc1OC(=O)c1ccco1	4	-4	2	11	12	-1

Bioassay records from PubChem.
